From ChEMBL document CHEMBL1158589, “Benzimidazole and imidazole inhibitors of histone deacetylases: Synthesis and biological activity” (Bioorg Med Chem Lett, 2010)

Key:
[1] = biological target: T1, Protein deacetylase HDAC6 (Homo sapiens, UniProt Q9UBN7); experiment: Inhibition of human recombinant HDAC6
T1 sequence (Q9UBN7 whole entry): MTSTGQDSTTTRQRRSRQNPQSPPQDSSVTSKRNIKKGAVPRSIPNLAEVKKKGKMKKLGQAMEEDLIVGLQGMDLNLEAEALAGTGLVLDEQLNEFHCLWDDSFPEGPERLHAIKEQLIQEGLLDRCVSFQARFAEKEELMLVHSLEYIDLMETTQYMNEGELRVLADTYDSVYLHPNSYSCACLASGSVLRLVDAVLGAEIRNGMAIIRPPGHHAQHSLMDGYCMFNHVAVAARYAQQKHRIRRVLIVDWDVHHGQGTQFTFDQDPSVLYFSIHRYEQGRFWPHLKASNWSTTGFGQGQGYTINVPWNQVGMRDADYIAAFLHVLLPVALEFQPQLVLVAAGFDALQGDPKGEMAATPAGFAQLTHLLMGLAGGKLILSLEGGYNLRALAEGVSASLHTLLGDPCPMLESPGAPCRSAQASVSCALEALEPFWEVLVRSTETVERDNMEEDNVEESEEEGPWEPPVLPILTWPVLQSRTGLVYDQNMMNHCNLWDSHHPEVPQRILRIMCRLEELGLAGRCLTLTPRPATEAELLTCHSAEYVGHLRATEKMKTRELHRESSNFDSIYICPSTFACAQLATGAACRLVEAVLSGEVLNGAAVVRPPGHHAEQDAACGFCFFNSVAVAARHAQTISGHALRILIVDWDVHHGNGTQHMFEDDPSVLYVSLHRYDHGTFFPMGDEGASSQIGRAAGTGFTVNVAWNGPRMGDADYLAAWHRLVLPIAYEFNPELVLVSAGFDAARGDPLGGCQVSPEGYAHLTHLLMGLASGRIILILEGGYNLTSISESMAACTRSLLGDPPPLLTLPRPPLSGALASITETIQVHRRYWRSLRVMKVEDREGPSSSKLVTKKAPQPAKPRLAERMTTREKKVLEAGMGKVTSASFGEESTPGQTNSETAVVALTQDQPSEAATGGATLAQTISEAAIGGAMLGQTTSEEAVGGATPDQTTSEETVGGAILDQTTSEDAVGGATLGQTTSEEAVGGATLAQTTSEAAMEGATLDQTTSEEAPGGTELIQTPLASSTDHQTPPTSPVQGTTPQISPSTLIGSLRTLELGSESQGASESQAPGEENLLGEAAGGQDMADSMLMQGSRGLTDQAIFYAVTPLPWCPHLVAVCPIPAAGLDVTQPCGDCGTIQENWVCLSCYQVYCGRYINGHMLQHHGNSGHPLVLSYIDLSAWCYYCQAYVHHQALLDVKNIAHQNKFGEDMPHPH
Method in brief: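 Purified recombinant human HDAC-2 or HDAC-6 at known enzyme concentration with tBOC(Ac)-Lys-AMC as substrate. IC50 is the mean of at least three experiments.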

[2] = system: A549; experiment: Cytotoxicity against human A549 cells assessed as NADH level after 72 hrs by MTS cells; assay type: functional, cell-based; conditions: A549, 72 h
Method in brief: (§1)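 Human A549 lung, HL60 leukemia and PC3 prostate cancer lines incubated with compound for 72 h. Viability read by MTS colorimetric assay from remaining NADH; EC50 calculated; mean of at least two experiments.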

[3] = biological target: T2, Histone deacetylase 8 (Homo sapiens, UniProt Q9BY41); experiment: Inhibition of human recombinant HDAC8
T2 sequence (Q9BY41 whole entry): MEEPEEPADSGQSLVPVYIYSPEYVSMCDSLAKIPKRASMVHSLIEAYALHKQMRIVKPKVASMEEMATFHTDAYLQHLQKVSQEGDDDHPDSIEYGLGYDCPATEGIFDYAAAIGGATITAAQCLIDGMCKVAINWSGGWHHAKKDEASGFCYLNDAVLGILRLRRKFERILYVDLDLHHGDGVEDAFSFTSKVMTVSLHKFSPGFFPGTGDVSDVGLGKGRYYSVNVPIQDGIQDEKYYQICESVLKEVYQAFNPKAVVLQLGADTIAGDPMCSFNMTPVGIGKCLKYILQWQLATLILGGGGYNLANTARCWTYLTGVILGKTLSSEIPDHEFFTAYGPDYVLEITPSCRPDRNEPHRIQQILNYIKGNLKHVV

[4] = system: PC-3; experiment: Cytotoxicity against human PC3 cells assessed as NADH level after 72 hrs by MTS cells; assay type: functional, cell-based; conditions: PC-3, 72 h; method in brief: as §1
[5] = system: HL-60; experiment: Cytotoxicity against human HL60 cells assessed as NADH level after 72 hrs by MTS cells; assay type: functional, cell-based; conditions: HL-60, 72 h; method in brief: as §1

SMILES | IC50 [1] | EC50 [2] | IC50 [3] | EC50 [4] | EC50 [5]
Cc1nc(-c2cccc(/C=C/C(=O)NO)c2)n(CCc2ccccc2)c1C | 63 nM | 400 nM | 31 nM | 200 nM | 80 nM
CC(C)N(CCn1c(-c2cccc(/C=C/C(=O)NO)c2)nc2ccccc21)C(C)C | 100 nM | 5000 nM | 200 nM | 3100 nM | 5000 nM
O=C(/C=C/c1cccc(-c2nc3ccccc3n2[C@H]2CCCNC2)c1)NO | 25 nM | 2500 nM | 120 nM | 600 nM | 300 nM
Cc1nc(C)n(CCc2ccccc2)c1-c1cccc(/C=C/C(=O)NO)c1 | 120 nM | – | 100 nM | – | –
CCN1CCC[C@H](n2c(-c3cccc(/C=C/C(=O)NO)c3)nc3ccccc32)C1 | 79 nM | 600 nM | 160 nM | 200 nM | 80 nM
CCN1CCC[C@@H](n2c(-c3ccccc3)nc(C)c2-c2cccc(/C=C/C(=O)NO)c2)C1 | 630 nM | – | 400 nM | – | –
Cc1c(-c2ccccc2)nc(-c2cccc(/C=C/C(=O)NO)c2)n1CCc1ccccc1 | 63 nM | 800 nM | 20 nM | 300 nM | 200 nM
Cc1c(-c2ccccc2)nc(-c2cccc(/C=C/C(=O)NO)c2)n1[C@@H]1CCCN(C(C)C)C1 | 79 nM | 500 nM | 31 nM | 100 nM | 40 nM
Cc1nc(-c2cccc(/C=C/C(=O)NO)c2)n([C@@H]2CCCN(C(C)C)C2)c1-c1ccccc1 | 100 nM | 400 nM | 40 nM | 200 nM | 30 nM
Cc1nc(-c2ccccc2)n(CCc2ccccc2)c1-c1cccc(/C=C/C(=O)NO)c1 | 79 nM | – | 50 nM | – | –
O=C(/C=C/c1cccc(-c2nc3ccccc3n2-c2ccccc2)c1)NO | – | 16000 nM | 50 nM | 4000 nM | 1600 nM
Cc1c(Cc2ccccc2)nc(-c2cccc(/C=C/C(=O)NO)c2)n1[C@@H]1CCCN(C)C1 | 63 nM | 200 nM | 79 nM | 100 nM | 20 nM
Cc1c(-c2ccccc2)nc(-c2cccc(/C=C/C(=O)NO)c2)n1[C@@H]1CCCN(C)C1 | 63 nM | 600 nM | 50 nM | 100 nM | 40 nM
CCN1CCC[C@@H](n2c(-c3cccc(/C=C/C(=O)NO)c3)nc(-c3ccccc3)c2C)C1 | 100 nM | 300 nM | 31 nM | 50 nM | 30 nM
Cc1nc(Cc2ccccc2)n(CCc2ccccc2)c1-c1cccc(/C=C/C(=O)NO)c1 | 63 nM | – | 63 nM | – | –
O=C(/C=C/c1cccc(-c2nc3ccccc3n2CCN2CCOCC2)c1)NO | 160 nM | 25000 nM | 400 nM | 5000 nM | 1200 nM
Cc1nc(-c2cccc(/C=C/C(=O)NO)c2)n([C@@H]2CCCN(C)C2)c1-c1ccccc1 | 79 nM | 400 nM | 100 nM | 100 nM | 30 nM
CN1CCC[C@H](n2c(-c3cccc(/C=C/C(=O)NO)c3)nc3ccccc32)C1 | 50 nM | 1200 nM | 160 nM | 300 nM | 160 nM
O=C(/C=C/c1cccc(-c2nc3ccccc3n2CC2CCNCC2)c1)NO | 200 nM | > 50000 nM | 310 nM | > 50000 nM | > 50000 nM
